Results published in ChEMBL document CHEMBL4118021, “Studies of TAK1-centered polypharmacology with novel covalent TAK1 inhibitors” (Bioorg Med Chem, 2017).
Calls of active or inactive are those of the source. No cut-off for these calls is given here.

Experiments:
[1] = molecular target: Small ribosomal subunit protein eS6 (Homo sapiens) (UniProt P62753); assay: Binding affinity to RPS6 in human NCI-H23 cells at 1 uM by mass spectrometry based pull down assay; assay type: cell-based
[2] = molecular target: Heterogeneous nuclear ribonucleoproteins A2/B1 (Homo sapiens) (UniProt P22626); assay: Binding affinity to HNRNPA2B1 in human NCI-H23 cells at 1 uM by mass spectrometry based pull down assay; assay type: cell-based
[3] = molecular target: Polyadenylate-binding protein 4 (Homo sapiens) (UniProt Q13310); assay: Binding affinity to PABPC4 in human NCI-H23 cells at 1 uM by mass spectrometry based pull down assay; assay type: cell-based
[4] = molecular target: Mitogen-activated protein kinase kinase kinase 20 (Homo sapiens) (UniProt Q9NYL2); assay: Binding affinity to ZAK in human NCI-H23 cells at 1 uM by mass spectrometry based pull down assay; assay type: cell-based
[5] = molecular target: Cytosolic iron-sulfur assembly component 2A (Homo sapiens) (UniProt Q9H5X1); assay: Binding affinity to FAM96A in human NCI-H23 cells at 1 uM by mass spectrometry based pull down assay; assay type: cell-based
NCI-H23 = assay: Binding affinity to NDUFS7 in human NCI-H23 cells at 1 uM by mass spectrometry based pull down assay; assay type: cell-based
[6] = molecular target: Transmembrane protein 263 (Homo sapiens) (UniProt Q8WUH6); assay: Binding affinity to TMEM263 in human NCI-H23 cells at 1 uM by mass spectrometry based pull down assay; assay type: cell-based
[7] = molecular target: Proteasome activator complex subunit 1 (Homo sapiens) (UniProt Q06323); assay: Binding affinity to PSME1 in human NCI-H23 cells at 1 uM by mass spectrometry based pull down assay; assay type: cell-based
[8] = molecular target: Small COPII coat GTPase SAR1A (Homo sapiens) (UniProt Q9NR31); assay: Binding affinity to SAR1A in human NCI-H23 cells at 1 uM by mass spectrometry based pull down assay; assay type: cell-based
[9] = molecular target: Ribosomal protein S6 kinase alpha-1 (Homo sapiens) (UniProt Q15418); assay: Binding affinity to RPS6KA1 in human NCI-H23 cells at 1 uM by mass spectrometry based pull down assay; assay type: cell-based
[10] = molecular target: Proteasome activator complex subunit 2 (Homo sapiens) (UniProt Q9UL46); assay: Binding affinity to PSME2 in human NCI-H23 cells at 1 uM by mass spectrometry based pull down assay; assay type: cell-based
[11] = molecular target: T1, 80S Ribosome (Homo sapiens) (UniProt P08865+P42677+P62753+P15880+P23396+P61247+P62701+P22090+P46782+P62081+P62241+P46781+P46783+P62280+P25398+P62277+P62263+P62841+P62244+P62249+P08708+P62269+P39019+P60866+P63220+P62266+P62847+P62851+P62854+P62979+P62857+P62273+P62861+P39023+P36578+P46777+Q02878+P18124+P62424+P62917+P32969+P27635+P62906+P62913+P30050+P26373+P40429+P50914+P61313+P18621+Q07020+Q02543+P84098+P46778+P35268+P62829+P62750+P83731+P61254+P61353+P46776+P46779+P47914+P62888+P62899+P62910+P49207+P42766+P18077+Q9Y3U8+P83881+P61927+P61513+P63173+P62891+P62945+P05388+P05386); assay: Binding affinity to RPS17 in human NCI-H23 cells at 1 uM by mass spectrometry based pull down assay; assay type: cell-based
[12] = molecular target: Carbonyl reductase [NADPH] 1 (Homo sapiens) (UniProt P16152); assay: Binding affinity to CBR1 in human NCI-H23 cells at 1 uM by mass spectrometry based pull down assay; assay type: cell-based
[13] = molecular target: Thymidylate synthase (Homo sapiens) (UniProt P04818); assay: Binding affinity to TYMS in human NCI-H23 cells at 1 uM by mass spectrometry based pull down assay; assay type: cell-based
[14] = molecular target: Importin-5 (Homo sapiens) (UniProt O00410); assay: Binding affinity to IPO5 in human NCI-H23 cells at 1 uM by mass spectrometry based pull down assay; assay type: cell-based
[15] = molecular target: T1, 80S Ribosome (Homo sapiens); assay: Binding affinity to RPS7 in human NCI-H23 cells at 1 uM by mass spectrometry based pull down assay; assay type: cell-based
[16] = molecular target: Signal transducer and activator of transcription 1-alpha/beta (Homo sapiens) (UniProt P42224); assay: Binding affinity to STAT1 in human NCI-H23 cells at 1 uM by mass spectrometry based pull down assay; assay type: cell-based
[17] = molecular target: Small ribosomal subunit protein eS6 (Homo sapiens) (UniProt P62753); assay: Binding affinity to RPS6 in human NCI-H358 cells at 1 uM by mass spectrometry based pull down assay; assay type: cell-based
[18] = molecular target: E3 ubiquitin-protein ligase UBR4 (Homo sapiens) (UniProt Q5T4S7); assay: Binding affinity to UBR4 in human NCI-H358 cells at 1 uM by mass spectrometry based pull down assay; assay type: cell-based
[19] = molecular target: Carbonyl reductase [NADPH] 1 (Homo sapiens) (UniProt P16152); assay: Binding affinity to CBR1 in human NCI-H358 cells at 1 uM by mass spectrometry based pull down assay; assay type: cell-based
[20] = molecular target: Ribosomal protein S6 kinase alpha-3 (Homo sapiens) (UniProt P51812); assay: Binding affinity to RPS6KA3 in human NCI-H358 cells at 1 uM by mass spectrometry based pull down assay; assay type: cell-based
[21] = molecular target: Monofunctional C1-tetrahydrofolate synthase, mitochondrial (Homo sapiens) (UniProt Q6UB35); assay: Binding affinity to MTHFD1L in human NCI-H358 cells at 1 uM by mass spectrometry based pull down assay; assay type: cell-based
[22] = molecular target: Aldehyde dehydrogenase X, mitochondrial (Homo sapiens) (UniProt P30837); assay: Binding affinity to ALDH1B1 in human NCI-H358 cells at 1 uM by mass spectrometry based pull down assay; assay type: cell-based
Summary of the method: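 NCI-H23 or NCI-H358 cells were grown and lysed. Lysates were incubated overnight at 4 °C with 1 μM biotinylated covalent probe or DMSO, then pulled down on streptavidin beads. Proteins were run on polyacrylamide gels and stained with Coomassie. Bands were excised, digested and identified by mass spectrometry.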

[23] = molecular target: Transcription intermediary factor 1-beta (Homo sapiens) (UniProt Q13263); assay: Binding affinity to TRIM28 in human NCI-H358 cells at 1 uM by mass spectrometry based pull down assay; assay type: cell-based
[24] = molecular target: 5'-AMP-activated protein kinase catalytic subunit alpha-1 (Homo sapiens) (UniProt Q13131); assay: Binding affinity to PRKAA1 in human NCI-H358 cells at 1 uM by mass spectrometry based pull down assay; assay type: cell-based
[25] = molecular target: Polymeric immunoglobulin receptor (Homo sapiens) (UniProt P01833); assay: Binding affinity to PIGR in human NCI-H358 cells at 1 uM by mass spectrometry based pull down assay; assay type: cell-based
[26] = molecular target: Tubulin beta-2A chain (Homo sapiens) (UniProt Q13885); assay: Binding affinity to TUBB2A in human NCI-H358 cells at 1 uM by mass spectrometry based pull down assay; assay type: cell-based
[27] = molecular target: 6-phosphogluconate dehydrogenase, decarboxylating (Homo sapiens) (UniProt P52209); assay: Binding affinity to PGD in human NCI-H358 cells at 1 uM by mass spectrometry based pull down assay

Carbonyl reductase [NADPH] 1 (Homo sapiens), sequence (P16152 whole entry): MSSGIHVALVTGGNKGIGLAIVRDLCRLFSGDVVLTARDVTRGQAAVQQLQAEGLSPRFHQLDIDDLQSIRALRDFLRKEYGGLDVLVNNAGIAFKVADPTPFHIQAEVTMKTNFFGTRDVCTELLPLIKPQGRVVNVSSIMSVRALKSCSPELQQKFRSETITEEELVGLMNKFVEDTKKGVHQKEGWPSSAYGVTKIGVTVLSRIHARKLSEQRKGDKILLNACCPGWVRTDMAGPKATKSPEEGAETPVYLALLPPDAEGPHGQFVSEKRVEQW
Aldehyde dehydrogenase X, mitochondrial (Homo sapiens), sequence (P30837 whole entry): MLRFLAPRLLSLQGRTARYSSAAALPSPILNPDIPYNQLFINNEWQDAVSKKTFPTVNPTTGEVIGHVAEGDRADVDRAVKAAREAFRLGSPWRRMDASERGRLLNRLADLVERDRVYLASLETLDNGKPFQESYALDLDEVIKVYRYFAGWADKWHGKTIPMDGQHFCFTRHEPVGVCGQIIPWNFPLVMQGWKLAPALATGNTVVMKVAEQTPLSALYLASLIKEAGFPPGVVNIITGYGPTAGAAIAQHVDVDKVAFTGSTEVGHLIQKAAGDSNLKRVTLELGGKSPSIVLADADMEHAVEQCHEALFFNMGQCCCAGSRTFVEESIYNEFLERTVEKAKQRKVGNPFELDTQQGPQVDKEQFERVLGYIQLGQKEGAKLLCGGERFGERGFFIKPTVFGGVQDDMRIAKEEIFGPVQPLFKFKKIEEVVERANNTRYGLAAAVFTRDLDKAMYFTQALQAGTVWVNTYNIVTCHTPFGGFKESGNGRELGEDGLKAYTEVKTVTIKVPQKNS
Polyadenylate-binding protein 4 (Homo sapiens), sequence (Q13310 whole entry): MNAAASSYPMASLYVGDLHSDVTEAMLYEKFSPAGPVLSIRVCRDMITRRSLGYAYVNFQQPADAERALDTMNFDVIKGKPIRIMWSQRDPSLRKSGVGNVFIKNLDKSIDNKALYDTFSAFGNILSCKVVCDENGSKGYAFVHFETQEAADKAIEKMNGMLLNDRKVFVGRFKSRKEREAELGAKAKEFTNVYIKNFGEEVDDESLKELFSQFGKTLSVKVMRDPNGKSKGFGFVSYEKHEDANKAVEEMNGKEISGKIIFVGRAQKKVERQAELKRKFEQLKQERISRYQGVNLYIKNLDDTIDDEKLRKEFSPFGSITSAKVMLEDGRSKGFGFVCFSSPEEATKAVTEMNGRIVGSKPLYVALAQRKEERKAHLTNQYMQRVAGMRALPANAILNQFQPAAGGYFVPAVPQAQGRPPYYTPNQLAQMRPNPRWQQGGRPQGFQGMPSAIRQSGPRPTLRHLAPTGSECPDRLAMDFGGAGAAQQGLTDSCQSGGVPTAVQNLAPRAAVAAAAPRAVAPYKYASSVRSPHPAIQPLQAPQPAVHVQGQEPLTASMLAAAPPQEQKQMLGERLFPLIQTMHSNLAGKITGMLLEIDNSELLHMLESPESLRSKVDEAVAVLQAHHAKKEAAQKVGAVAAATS
Ribosomal protein S6 kinase alpha-3 (Homo sapiens), sequence (P51812 whole entry): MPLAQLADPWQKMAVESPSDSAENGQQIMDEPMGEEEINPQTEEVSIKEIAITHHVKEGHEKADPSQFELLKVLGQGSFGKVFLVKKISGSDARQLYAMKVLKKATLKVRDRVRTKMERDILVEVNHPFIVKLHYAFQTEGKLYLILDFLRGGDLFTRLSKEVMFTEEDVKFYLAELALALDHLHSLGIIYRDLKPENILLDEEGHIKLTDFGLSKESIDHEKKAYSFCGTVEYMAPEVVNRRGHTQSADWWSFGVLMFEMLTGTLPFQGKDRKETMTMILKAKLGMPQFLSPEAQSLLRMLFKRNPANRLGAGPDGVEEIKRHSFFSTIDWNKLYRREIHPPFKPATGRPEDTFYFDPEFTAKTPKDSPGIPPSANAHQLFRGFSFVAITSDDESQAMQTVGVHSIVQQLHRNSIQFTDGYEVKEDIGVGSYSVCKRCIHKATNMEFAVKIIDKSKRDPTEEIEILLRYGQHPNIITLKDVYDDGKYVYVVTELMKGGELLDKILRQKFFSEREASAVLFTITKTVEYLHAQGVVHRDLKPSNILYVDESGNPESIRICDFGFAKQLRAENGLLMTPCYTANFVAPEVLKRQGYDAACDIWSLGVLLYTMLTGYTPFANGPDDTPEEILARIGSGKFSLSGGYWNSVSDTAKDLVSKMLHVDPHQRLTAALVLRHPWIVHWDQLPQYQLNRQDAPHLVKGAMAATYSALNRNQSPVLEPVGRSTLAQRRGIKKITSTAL
Ribosomal protein S6 kinase alpha-1 (Homo sapiens), sequence (Q15418 whole entry): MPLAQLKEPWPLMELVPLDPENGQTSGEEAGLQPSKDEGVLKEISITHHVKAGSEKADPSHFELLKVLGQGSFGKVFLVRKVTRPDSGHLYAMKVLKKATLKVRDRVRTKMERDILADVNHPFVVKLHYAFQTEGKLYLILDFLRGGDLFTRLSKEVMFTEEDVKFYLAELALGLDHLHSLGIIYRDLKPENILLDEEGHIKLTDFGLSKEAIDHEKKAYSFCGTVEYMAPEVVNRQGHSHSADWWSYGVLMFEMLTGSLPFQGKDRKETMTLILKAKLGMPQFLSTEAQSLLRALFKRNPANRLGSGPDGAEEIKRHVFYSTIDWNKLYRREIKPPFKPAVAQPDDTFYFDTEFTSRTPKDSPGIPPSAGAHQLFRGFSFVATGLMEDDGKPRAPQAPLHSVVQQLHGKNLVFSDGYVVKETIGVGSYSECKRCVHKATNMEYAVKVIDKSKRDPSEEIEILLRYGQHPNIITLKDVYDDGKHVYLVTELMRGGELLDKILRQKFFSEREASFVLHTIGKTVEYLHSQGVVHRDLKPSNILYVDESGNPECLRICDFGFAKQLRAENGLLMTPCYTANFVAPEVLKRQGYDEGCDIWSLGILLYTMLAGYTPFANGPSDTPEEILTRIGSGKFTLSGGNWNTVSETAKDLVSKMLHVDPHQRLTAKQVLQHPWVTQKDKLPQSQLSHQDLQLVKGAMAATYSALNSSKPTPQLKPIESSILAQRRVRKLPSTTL
Mitogen-activated protein kinase kinase kinase 20 (Homo sapiens), sequence (Q9NYL2 2-800 limits assumed): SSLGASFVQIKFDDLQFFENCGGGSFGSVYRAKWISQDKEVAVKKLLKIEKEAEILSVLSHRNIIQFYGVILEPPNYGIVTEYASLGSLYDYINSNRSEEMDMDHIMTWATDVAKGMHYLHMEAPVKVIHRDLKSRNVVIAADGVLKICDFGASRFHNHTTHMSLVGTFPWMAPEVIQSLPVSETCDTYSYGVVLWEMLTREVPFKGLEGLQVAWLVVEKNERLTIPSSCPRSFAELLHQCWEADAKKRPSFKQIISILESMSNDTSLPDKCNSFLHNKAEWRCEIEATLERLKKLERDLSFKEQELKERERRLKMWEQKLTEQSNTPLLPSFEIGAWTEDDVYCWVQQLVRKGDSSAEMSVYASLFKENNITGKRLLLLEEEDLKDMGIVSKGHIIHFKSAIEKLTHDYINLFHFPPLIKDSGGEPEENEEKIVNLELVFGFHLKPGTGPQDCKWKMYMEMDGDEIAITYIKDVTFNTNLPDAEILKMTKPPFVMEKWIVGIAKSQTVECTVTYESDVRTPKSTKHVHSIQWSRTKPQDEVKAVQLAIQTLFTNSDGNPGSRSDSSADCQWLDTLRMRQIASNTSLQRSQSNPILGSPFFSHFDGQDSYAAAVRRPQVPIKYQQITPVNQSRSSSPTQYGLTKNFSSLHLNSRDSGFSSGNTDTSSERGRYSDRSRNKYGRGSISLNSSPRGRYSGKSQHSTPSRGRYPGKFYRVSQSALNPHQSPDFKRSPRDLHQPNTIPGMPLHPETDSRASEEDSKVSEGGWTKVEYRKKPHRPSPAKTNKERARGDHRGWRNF
Thymidylate synthase (Homo sapiens), sequence (P04818 2-313 limits assumed): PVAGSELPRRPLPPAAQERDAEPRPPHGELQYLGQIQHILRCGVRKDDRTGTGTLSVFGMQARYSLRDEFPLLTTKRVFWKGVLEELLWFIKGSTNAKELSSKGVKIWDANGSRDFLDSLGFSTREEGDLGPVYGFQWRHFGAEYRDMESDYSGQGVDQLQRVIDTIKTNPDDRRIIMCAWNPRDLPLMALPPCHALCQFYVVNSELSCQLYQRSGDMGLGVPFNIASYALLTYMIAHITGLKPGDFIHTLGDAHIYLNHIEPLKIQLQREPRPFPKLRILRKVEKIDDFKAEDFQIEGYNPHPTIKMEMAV
Heterogeneous nuclear ribonucleoproteins A2/B1 (Homo sapiens), sequence (P22626 whole entry): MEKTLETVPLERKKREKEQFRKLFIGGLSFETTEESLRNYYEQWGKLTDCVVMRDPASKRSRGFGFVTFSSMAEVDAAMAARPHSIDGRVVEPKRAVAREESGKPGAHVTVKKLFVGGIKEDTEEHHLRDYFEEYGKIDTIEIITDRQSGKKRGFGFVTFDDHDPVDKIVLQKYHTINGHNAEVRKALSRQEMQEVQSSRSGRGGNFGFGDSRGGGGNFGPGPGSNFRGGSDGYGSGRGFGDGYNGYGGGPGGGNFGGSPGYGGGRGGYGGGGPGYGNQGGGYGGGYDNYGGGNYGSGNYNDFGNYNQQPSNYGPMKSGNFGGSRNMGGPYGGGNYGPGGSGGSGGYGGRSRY
Tubulin beta-2A chain (Homo sapiens), sequence (Q13885 whole entry): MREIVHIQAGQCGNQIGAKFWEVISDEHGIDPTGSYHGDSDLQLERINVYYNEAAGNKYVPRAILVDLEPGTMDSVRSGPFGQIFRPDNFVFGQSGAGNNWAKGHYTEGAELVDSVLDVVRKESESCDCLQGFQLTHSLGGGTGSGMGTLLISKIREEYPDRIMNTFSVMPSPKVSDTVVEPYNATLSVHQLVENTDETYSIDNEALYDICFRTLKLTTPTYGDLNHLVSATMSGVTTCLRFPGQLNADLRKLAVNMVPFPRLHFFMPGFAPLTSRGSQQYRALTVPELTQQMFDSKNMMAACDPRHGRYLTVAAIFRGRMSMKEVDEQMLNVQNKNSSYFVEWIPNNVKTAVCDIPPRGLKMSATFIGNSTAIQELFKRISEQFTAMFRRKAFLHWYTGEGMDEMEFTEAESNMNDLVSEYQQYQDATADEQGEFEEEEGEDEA
Cytosolic iron-sulfur assembly component 2A (Homo sapiens), sequence (Q9H5X1 whole entry): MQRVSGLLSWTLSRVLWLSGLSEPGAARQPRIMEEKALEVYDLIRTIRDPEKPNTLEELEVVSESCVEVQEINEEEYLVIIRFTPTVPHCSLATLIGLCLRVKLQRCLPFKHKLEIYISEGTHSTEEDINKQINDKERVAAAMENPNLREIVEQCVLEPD

Activity [1]: Active
Activity [2]: Active
Activity [3]: Active
Activity [4]: Active
Activity [5]: Active
Activity [6]: Active
Activity [7]: Active
Activity [8]: Active
Activity [9]: Active
Activity [10]: Active
Activity [11]: Active
Activity [12]: Active
Activity [13]: Active
Activity [14]: Active
Activity [15]: Active
Activity [16]: Active
Activity [17]: Active
Activity [18]: Active
Activity [19]: Active
Activity [20]: Active
Activity [21]: Active
Activity [22]: Active
Activity [23]: Active
Activity [24]: Active
Activity [25]: Active
Activity [26]: Active
Activity [27]: Active
SMILES: C=CC(=O)Nc1ccccc1Nc1nc(Nc2ccc(N3CCN(CCOCCOCCOCCNC(=O)CCCC[C@@H]4SC[C@@H]5NC(=O)N[C@@H]54)CC3)cc2)ncc1Cl
Activity (NCI-H23): Active
